ChEMBL document CHEMBL3352165 (Eur J Med Chem, 2014)
pIC50: −log10 of the molar value.

Columns and labels:
[1] = system: MCF7; assay: Cytotoxicity against human MCF7 cells assessed as inhibition of cell growth after 72 hrs by sulforhodamine B assay; assay type: functional, cell-based; conditions: MCF7, 72 h
Outline: (§1)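 Cells grown in RPMI-1640 with 5% FBS and plated at 5.0×10^4/ml. Next day exposed to 0.5–5000 ng/ml for 3 days. Survival read by sulforhodamine B staining. IC50 taken from growth curves; mean of at least three determinations.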

[2] = molecular target: Vascular endothelial growth factor receptor 2 (Homo sapiens, UniProt P35968); assay: Inhibition of KDR (unknown origin) by ELISA method
Outline: (§2)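 Phosphotyrosine ELISA with purified kinase (20 ng) and 5 µM ATP in buffer (50 mM HEPES pH 7.4, 20 mM MgCl2, 0.1 mM MnCl2, 0.2 mM Na3VO4, 1 mM DTT), 1 h at 37 °C, DMSO ≤1%. Detection by PY99 antibody, then HRP anti-mouse IgG with o-phenylenediamine, A490. IC50 by Logit from at least three independent tests.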

[3] = system: BT-474; assay: Cytotoxicity against human BT474 cells assessed as inhibition of cell growth after 72 hrs by sulforhodamine B assay; assay type: functional, cell-based; conditions: BT-474, 72 h; outline: as §1
[4] = molecular target: Receptor tyrosine-protein kinase erbB-2 (Homo sapiens, UniProt P04626); assay: Inhibition of HER2 (unknown origin) assessed as reduction in autophosphorylation by ELISA method; outline: as §2
Chain of Receptor tyrosine-protein kinase erbB-2 (P04626 whole entry): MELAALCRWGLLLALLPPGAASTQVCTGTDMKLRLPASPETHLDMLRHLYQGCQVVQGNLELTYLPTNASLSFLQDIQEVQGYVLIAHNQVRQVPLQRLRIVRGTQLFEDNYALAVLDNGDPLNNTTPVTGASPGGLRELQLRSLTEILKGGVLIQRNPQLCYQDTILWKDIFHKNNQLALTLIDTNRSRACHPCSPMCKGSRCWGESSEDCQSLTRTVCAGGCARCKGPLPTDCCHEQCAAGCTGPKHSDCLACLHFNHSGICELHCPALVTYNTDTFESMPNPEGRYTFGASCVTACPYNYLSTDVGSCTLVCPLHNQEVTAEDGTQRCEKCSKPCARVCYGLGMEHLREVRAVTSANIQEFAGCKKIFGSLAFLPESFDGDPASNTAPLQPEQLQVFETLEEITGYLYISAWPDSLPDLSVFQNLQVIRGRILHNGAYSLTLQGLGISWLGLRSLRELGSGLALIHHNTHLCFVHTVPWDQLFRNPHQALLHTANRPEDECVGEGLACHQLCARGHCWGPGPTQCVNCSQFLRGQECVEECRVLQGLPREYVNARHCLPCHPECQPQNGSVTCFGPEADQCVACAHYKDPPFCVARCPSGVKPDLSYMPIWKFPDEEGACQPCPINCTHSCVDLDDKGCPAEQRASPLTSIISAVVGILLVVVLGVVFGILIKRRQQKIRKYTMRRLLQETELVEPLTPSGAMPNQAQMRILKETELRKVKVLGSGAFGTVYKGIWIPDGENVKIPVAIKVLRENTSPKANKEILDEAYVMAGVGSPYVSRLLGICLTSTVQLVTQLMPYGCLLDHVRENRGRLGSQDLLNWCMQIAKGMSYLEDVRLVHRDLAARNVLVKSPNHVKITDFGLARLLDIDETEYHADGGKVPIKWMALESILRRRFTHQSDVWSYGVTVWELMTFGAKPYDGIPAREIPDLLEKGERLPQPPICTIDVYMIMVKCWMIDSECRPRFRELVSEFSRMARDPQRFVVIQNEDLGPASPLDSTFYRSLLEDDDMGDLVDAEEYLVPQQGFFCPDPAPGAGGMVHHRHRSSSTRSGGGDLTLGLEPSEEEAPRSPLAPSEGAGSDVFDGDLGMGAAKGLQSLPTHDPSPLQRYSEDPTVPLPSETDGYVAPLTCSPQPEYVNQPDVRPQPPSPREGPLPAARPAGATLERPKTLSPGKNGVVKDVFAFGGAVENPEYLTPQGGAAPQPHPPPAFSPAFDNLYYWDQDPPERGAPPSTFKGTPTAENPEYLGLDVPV

[5] = molecular target: Platelet-derived growth factor receptor beta (Homo sapiens, UniProt P09619); assay: Inhibition of PDGFRbeta (unknown origin) by ELISA method; outline: as §2
Chain of Platelet-derived growth factor receptor beta (P09619 whole entry): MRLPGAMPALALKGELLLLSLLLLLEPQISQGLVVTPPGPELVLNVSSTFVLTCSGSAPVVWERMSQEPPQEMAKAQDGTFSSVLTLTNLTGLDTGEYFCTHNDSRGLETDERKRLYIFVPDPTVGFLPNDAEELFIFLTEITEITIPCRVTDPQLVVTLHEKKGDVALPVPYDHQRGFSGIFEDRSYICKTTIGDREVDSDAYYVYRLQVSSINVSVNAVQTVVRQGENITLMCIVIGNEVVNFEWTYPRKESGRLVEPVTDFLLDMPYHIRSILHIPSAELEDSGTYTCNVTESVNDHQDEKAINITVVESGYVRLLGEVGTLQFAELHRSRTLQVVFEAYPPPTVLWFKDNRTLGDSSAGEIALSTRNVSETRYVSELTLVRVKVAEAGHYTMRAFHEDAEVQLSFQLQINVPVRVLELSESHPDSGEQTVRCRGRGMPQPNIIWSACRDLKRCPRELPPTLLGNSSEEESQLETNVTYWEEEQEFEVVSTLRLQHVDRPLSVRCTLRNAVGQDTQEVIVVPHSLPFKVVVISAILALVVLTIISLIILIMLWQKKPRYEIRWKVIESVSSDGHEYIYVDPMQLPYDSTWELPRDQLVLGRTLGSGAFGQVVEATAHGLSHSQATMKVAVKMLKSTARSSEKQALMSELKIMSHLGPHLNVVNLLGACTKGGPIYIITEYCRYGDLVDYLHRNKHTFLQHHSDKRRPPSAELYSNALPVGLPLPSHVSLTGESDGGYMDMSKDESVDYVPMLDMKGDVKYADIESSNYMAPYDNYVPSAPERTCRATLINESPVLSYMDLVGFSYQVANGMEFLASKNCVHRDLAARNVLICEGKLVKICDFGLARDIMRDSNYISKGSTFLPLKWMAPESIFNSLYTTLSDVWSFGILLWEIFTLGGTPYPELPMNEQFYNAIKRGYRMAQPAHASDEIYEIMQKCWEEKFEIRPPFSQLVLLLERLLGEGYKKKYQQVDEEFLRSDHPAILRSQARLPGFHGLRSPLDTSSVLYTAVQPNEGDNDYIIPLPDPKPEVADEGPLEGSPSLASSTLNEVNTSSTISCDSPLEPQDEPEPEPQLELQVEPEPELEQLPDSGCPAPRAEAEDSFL

[6] = molecular target: Mast/stem cell growth factor receptor Kit (Homo sapiens, UniProt P10721); assay: Inhibition of c-KIT (unknown origin) by ELISA method; outline: as §2
Chain of Mast/stem cell growth factor receptor Kit (P10721 whole entry): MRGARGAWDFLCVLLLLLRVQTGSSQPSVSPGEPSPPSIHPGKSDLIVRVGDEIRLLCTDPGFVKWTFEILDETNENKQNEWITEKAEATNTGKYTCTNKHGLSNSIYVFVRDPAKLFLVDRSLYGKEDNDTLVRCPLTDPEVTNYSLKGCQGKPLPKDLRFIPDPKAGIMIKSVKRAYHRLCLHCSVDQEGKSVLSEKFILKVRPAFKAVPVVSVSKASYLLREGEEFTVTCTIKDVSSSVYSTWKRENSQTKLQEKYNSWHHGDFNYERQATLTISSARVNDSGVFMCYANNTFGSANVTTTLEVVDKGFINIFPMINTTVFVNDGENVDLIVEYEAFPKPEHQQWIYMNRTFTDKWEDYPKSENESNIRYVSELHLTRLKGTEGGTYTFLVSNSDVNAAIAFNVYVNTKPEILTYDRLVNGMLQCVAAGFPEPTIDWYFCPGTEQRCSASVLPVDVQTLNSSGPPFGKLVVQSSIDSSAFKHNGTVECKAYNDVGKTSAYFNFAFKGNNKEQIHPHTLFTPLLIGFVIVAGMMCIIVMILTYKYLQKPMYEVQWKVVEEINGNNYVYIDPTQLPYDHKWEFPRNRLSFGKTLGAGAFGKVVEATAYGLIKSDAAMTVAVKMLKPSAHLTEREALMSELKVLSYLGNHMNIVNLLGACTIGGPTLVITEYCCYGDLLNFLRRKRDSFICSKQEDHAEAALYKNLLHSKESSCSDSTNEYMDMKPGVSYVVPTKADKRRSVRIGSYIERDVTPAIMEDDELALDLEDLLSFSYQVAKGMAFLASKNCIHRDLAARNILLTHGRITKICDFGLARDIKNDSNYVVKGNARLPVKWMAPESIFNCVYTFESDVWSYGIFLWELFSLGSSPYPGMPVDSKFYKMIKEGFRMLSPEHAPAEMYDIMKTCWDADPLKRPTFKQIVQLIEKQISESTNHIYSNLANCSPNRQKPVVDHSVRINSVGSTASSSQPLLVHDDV

[7] = molecular target: Epidermal growth factor receptor (Homo sapiens, UniProt P00533); assay: Inhibition of HER1 (unknown origin) assessed as reduction in autophosphorylation by ELISA method
Chain of Epidermal growth factor receptor (P00533 whole entry): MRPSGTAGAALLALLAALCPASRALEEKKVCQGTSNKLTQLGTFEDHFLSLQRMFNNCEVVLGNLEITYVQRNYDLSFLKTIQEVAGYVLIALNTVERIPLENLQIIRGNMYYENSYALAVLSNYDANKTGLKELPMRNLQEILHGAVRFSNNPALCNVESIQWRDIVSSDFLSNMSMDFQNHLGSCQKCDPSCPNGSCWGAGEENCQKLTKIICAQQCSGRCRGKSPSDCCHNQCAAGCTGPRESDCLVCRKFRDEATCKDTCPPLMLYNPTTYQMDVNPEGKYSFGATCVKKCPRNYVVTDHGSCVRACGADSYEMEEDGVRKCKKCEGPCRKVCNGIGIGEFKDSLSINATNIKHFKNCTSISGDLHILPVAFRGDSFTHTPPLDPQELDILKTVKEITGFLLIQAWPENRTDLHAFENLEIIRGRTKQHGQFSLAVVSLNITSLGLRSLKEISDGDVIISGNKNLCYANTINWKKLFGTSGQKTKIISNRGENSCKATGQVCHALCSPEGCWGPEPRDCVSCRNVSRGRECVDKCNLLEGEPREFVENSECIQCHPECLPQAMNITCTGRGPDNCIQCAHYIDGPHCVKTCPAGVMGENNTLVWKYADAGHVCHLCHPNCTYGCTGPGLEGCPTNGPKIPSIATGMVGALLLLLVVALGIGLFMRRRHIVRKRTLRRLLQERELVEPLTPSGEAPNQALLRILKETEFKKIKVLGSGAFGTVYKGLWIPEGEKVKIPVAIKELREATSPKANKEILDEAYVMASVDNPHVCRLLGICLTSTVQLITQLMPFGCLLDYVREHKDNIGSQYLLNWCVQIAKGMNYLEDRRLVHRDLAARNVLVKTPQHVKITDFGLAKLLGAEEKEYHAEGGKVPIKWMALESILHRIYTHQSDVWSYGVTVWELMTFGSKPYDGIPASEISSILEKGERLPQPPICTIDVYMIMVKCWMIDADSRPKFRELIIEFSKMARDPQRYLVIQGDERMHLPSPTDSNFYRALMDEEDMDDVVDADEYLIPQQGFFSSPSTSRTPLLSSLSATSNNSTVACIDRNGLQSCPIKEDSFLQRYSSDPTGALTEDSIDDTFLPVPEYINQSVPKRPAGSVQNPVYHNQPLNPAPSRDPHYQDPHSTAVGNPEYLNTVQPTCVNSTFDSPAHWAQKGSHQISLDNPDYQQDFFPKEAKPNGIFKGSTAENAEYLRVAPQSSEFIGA

[8] = system: A-431; assay: Cytotoxicity against human A431 cells assessed as inhibition of cell growth after 72 hrs by sulforhodamine B assay; assay type: functional, cell-based; conditions: A-431, 72 h; outline: as §1
[9] = Cytotoxicity against human SKBR3 cells assessed as inhibition of cell growth after 72 hrs by sulforhodamine B assay; assay type: functional, cell-based; conditions: SK-BR-3, 72 h; outline: as §1
[10] = system: MDA-MB-453; assay: cells; conditions: Homo sapiens, MDA-MB-453, 72 h
[11] = Cmax in Beagle dog at 240 mg/kg, po administered as single dose measured after 0.25 to 24 hrs post dose by LC/MS/MS method; assay type: ADME, organism-based, Canis lupus familiaris; parameters: dose 240 mg/kg, route oral; conditions: in vivo
Outline: (§3)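 Single oral gavage of 240 mg/kg to beagle dogs (n = 6). Blood sampled at 0.25–24 h, kept on ice, centrifuged within 1 h (1000 × g, 4 °C, 15 min), plasma stored at −20 °C. Drug quantified by validated LC/MS/MS. AUC0–24 from non-compartmental analysis; Cmax and MRT taken directly from concentration–time data.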

[12] = AUC (0 to 24 hrs) in Beagle dog at 240 mg/kg, po administered as single dose measured after 0.25 to 24 hrs post dose by LC/MS/MS method; assay type: ADME, organism-based, Canis lupus familiaris; parameters: time < 24 hr, dose 240 mg/kg, route oral; conditions: plasma; outline: as §3
[13] = system: MDA-MB-231; assay: cells; conditions: Homo sapiens, MDA-MB-231, 72 h
[14] = cells; conditions: Homo sapiens, SK-OV-3, 72 h
[15] = Mean residence time in Beagle dog at 240 mg/kg, po administered as single dose measured after 0.25 to 24 hrs post dose by LC/MS/MS method; assay type: ADME, organism-based, Canis lupus familiaris; parameters: dose 240 mg/kg, route oral; conditions: in vivo; outline: as §3
[16] = system: MRC5; assay: cells; conditions: Homo sapiens, MRC5, 72 h
[17] = system: NCI-H460; assay: cells; conditions: Homo sapiens, NCI-H460, 72 h
[18] = Tmax in Beagle dog at 240 mg/kg, po administered as single dose measured after 0.25 to 24 hrs post dose by LC/MS/MS method; assay type: ADME, organism-based, Canis lupus familiaris; parameters: dose 240 mg/kg, route oral; conditions: in vivo
Outline: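 Beagle dogs (n = 6), single oral gavage dose of 240 mg/kg. Plasma levels measured by validated LC/MS/MS. Tmax read directly from the concentration-time data.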

[19] = cells; conditions: Homo sapiens, Calu-3, 72 h
[20] = system: Mus musculus; assay: Toxicity in human Calu3 cells xenografted BALB/cA mouse assessed as body weight loss at 200 mg/kg, po measured every other day for 21 days; assay type: organism-based, Calu-3; parameters: dose 200 mg/kg, route oral; conditions: in vivo, 504 h
Outline: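 Female BALB/cA nude mice, 6–7 weeks old, implanted s.c. on the mid-right flank with 2×10^6 Calu-3 cells in 0.2 ml PBS. At 60–150 mm³ tumour volume, mice randomised into six per treatment group (twelve vehicle controls). Oral dosing in 0.5% CMC aqueous solution with 0.1% Tween-80. Body weight recorded every other day for 21 d.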

[21] = Antitumor activity against human Calu3 cells xenografted in BALB/cA mouse assessed as tumor growth inhibition at 200 mg/kg, po; assay type: functional; conditions: Calu-3, read-out: TGI
Outline: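 Female BALB/cA nude mice, 6–7 weeks old, implanted s.c. on midright side with 2×10^6 Calu-3 cells in 0.2 ml PBS. Grouped at 60–150 mm³ tumour volume (6 per treated group, 12 vehicle). Oral dosing in 0.5% CMC with 0.1% Tween-80. Caliper volume = L×W²×0.5; inhibition = (1 − T/C)×100% on relative tumour volume; weight tracked for 21 d.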

Compound	pIC50 [1]	pIC50 [2]	pIC50 [3]	pIC50 [4]	pIC50 [5]	pIC50 [6]	pIC50 [7]	pIC50 [8]	pIC50 [9]	other results
CCNC(CS(C)(=O)=O)c1ccc(-c2ccc3ncnc(Nc4ccc(OCc5cccc(F)c5)c(Cl)c4)c3c2)o1 (racemic)	5.06	< 3.70	6.96	7.81	< 3.70	< 3.70	7.83	6.05	7.47	
CCCCCCOC(=O)N[C@H](CS(C)(=O)=O)c1ccc(-c2ccc3ncnc(Nc4ccc(OCc5cccc(F)c5)c(Cl)c4)c3c2)o1	< 5.00	< 3.70	5.72	6.80	< 3.70	< 3.70	6.96	5.92	5.98	
CS(=O)(=O)CC(N)c1ccc(-c2ccc3ncnc(Nc4ccc(OCc5cccc(F)c5)c(Cl)c4)c3c2)o1 (racemic)	5.18	< 3.70	7.12	8.47	< 3.70	< 3.70	7.75	6.17	7.58	
CCOC(=O)N[C@H](CS(C)(=O)=O)c1ccc(-c2ccc3ncnc(Nc4ccc(OCc5cccc(F)c5)c(Cl)c4)c3c2)o1	5.05	< 3.70	6.92	6.82	< 3.70	< 3.70	7.05	6.05	6.97	
CS(=O)(=O)C[C@@H](N)c1ccc(-c2ccc3ncnc(Nc4ccc(OCc5cccc(F)c5)c(Cl)c4)c3c2)o1	5.17	< 3.70	7.16	8.54	< 3.70	< 3.70	7.97	6.18	7.68	pIC50 [10]: 6.62; Cmax [11]: 2100 ng/mL; AUC(0-t) at 24 h [12]: 20300 ng·h/mL; pIC50 [13]: < 4.00; pIC50 [14]: 6.39; MRT [15]: 6.8 h; pIC50 [16]: < 4.00; pIC50 [17]: < 4.00; Tmax [18]: 5 h; pIC50 [19]: 6.66
CN(C)[C@@H](CS(C)(=O)=O)c1ccc(-c2ccc3ncnc(Nc4ccc(OCc5cccc(F)c5)c(Cl)c4)c3c2)o1	5.18	< 3.70	7.08	7.58	< 3.70	< 3.70	7.52	6.11	7.56	
CN(C)C(CS(C)(=O)=O)c1ccc(-c2ccc3ncnc(Nc4ccc(OCc5cccc(F)c5)c(Cl)c4)c3c2)o1 (racemic)	5.21	< 3.70	7.31	8.44	< 3.70	< 3.70	8.17	6.22	7.44	Activity [20]: Non-toxic; inhibition in vivo at 200 mg/kg [21]: 58%
CC(C)NC(CS(C)(=O)=O)c1ccc(-c2ccc3ncnc(Nc4ccc(OCc5cccc(F)c5)c(Cl)c4)c3c2)o1 (racemic)	5.21	< 3.70	7.03	7.32	< 3.70	< 3.70		6.21	6.99	
CS(=O)(=O)C[C@H](N)c1ccc(-c2ccc3ncnc(Nc4ccc(OCc5cccc(F)c5)c(Cl)c4)c3c2)o1	5.03	< 3.70	6.93	7.97	< 3.70	< 3.70	7.87	6.20	7.08	
CNC(CS(C)(=O)=O)c1ccc(-c2ccc3ncnc(Nc4ccc(OCc5cccc(F)c5)c(Cl)c4)c3c2)o1 (racemic)	5.19	< 3.70	7.11	9.00	< 3.70	< 3.70	7.46	6.19	7.52	
CS(=O)(=O)CC(NC1CCCCC1)c1ccc(-c2ccc3ncnc(Nc4ccc(OCc5cccc(F)c5)c(Cl)c4)c3c2)o1 (racemic)	5.04	< 3.70	6.76	7.23	< 3.70	< 3.70	7.11	6.11	6.79	
CCCCOC(=O)N[C@H](CS(C)(=O)=O)c1ccc(-c2ccc3ncnc(Nc4ccc(OCc5cccc(F)c5)c(Cl)c4)c3c2)o1	5.04	< 3.70	6.00	6.79	< 3.70	< 3.70	7.03	5.96	6.15	
CS(=O)(=O)CCNC(CS(C)(=O)=O)c1ccc(-c2ccc3ncnc(Nc4ccc(OCc5cccc(F)c5)c(Cl)c4)c3c2)o1 (racemic)	5.15	< 3.70	6.98	7.28	< 3.70	< 3.70	7.54	6.17	6.91	
